# Assay outcomes: PubChem, several laboratories
# An excerpt weighted towards active compounds, which were near 4.1% of everything screened.
# ROMK primary: human ROMK K+ channel modulation, primary screen | P48048 | B-score at 10 µM | 2% of 130,000 active | Tet-inducible ROMK, thallium flux fluorescence; actives lie on both sides;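 active = signal ratio slope over the read window, or its plate-corrected B-score, at least 3 SD from the plate mean, either direction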;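 note: B-score of the F/F0 ratio slope over 7 to 12 s after thallium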
# Target sequence (P48048 whole entry, looked up): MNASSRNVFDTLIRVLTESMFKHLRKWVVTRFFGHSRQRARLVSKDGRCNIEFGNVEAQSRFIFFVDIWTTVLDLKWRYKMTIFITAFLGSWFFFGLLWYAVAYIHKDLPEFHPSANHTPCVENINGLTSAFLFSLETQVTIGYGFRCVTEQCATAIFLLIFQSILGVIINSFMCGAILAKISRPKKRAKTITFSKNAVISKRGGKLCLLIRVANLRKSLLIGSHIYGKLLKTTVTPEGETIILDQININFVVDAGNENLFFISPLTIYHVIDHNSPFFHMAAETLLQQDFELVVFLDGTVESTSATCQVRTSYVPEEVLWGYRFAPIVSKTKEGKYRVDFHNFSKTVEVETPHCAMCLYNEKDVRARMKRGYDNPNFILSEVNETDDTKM
# Dynein transport: dynein cargo transport inhibition; 3617.4 mouse cells, GR-EGFP nuclear translocation imaging; test concentration mostly 20 µM; stimulated with dexamethasone, 1 µM; hits give low values; z-score, hits read low; 0.47% of 220,000 active;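 active = plate z-score of nuclear minus cytoplasmic receptor signal below a set negative limit, without overly bright fluorescence or cell loss, cut at about -3.5 in these data, passing the limit was not always enough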;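 note: z-score of nuclear minus cytoplasmic ring GR-EGFP intensity difference per well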
#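 Also added: dexamethasone, 1.0 µM final. Medium: tet-free, stripped-serum medium. Detection: fixed, Hoechst-stained cells imaged at 10x for EGFP. Read-out: nuclear-to-cytoplasmic GR-EGFP distribution per well. Times: induction 48 h, compound 1 h, agonist 30 min.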
# Autophagy HCS: modulators of autophagy. MEF GFP-LC3 puncta imaging; test concentration mostly 10 µM. AID 463193. 0.98% of 190,000 active. calls only at 10 µM (by protocol);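 active = percentage of spot-positive cells more than 3 SD above its plate mean, without a fluorescence outlier flag or 80% toxicity; inconclusive = no clear call, values can overlap the other calls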;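 note: spot-positive cell cutoff set from DMSO-treated cells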
# Redox H2O2 prof: compounds producing H2O2 with reducing agent – biochemical, NIH compound library profiling, artefact control for MLSCN library redox annotation, primary screen; DTT-dependent redox cycling H2O2, phenol red/HRP absorbance; 100% = 100 µM peroxide control, 0% = buffer; activation, % at 10 µM; 0.03% of 200,000 active;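 active = activation of at least 50% relative to the plate's high and low controls in the primary single-dose screen; inactive = activation below 50%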;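 note: compound incubated with DTT at 0.8 mM final as the reducing agent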
# Cl transport mod: KCC2 (human) Cl- transport modulation | Q9H2X9 | 2.2% of 190,000 active | B-score of Tl+ flux slope (higher = more flux/activation; lower = inhibition) at 10 µM | KCC2 cells, thallium flux FluoZin-2 fluorescence;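 active = thallium flux slope and its plate-corrected score both differing from the plate sample mean at a set confidence after two filtering rounds, in either direction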;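 note: slope of fluorescence scaled to starting intensity during 10 to 20 s after thallium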
# KCC2 secondary: confirmation of human KCC2 transport modulators | shares compounds with Cl transport mod | HEK293-KCC2, thallium flux, FluoZin2 fluorescence; hits give high values | normalised thallium flux (F/F0 slope) at 10 µM | 15% of 3,700 active;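 active = thallium flux slope above the same plate's solvent-only control mean plus 3 SD; inconclusive = the two replicate wells disagree; inactive = no significant difference from solvent-only control wells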
# KCC2 bumet counter: thallium flux despite bumetanide block in KCC2 cells, secondary assay 3 | shares compounds with Cl transport mod | HEK293-KCC2 + bumetanide/ouabain, thallium flux FluoZin2; hits give high values | normalized thallium flux at 10 µM | 49% of 3,700 active | AID 1714;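 active = thallium entry rate above the same plate's blocked-transporter control wells by more than 3 SD; inconclusive = the two repeat wells disagree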;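 note: raw slope of fluorescence over initial fluorescence between 10 and 20 s after thallium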
# KCC2 secondary2: confirmation of human KCC2 transport modulators; HEK293-KCC2, thallium flux FluoZin2 fluorescence; actives lie on both sides; F/F0 rise rate, 10–20 s post-thallium; normalized thallium flux at 10 µM; shares compounds with Cl transport mod; AID 1715; 23% of 3,700 active;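 active = thallium flux slope more than 3 SD above or below the plate's solvent-only control mean, mostly below; inconclusive = the two repeat wells disagreed; inactive = no significant shift from solvent-only controls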;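 note: raw slope with 0.1% DMSO as baseline and bumetanide as block control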
# HEK counter1: parental HEK flux effect, counter-screen; shares compounds with Cl transport mod; HEK293 parental cells, thallium flux FluoZin2, ouabain; baseline-ratio fluorescence slope, 10–20 s after thallium; thallium flux rate (normalised fluorescence) at 10 µM; 46% of 3,700 active;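 active = thallium flux rate significantly above the same plate's solvent-only control wells, beyond their mean plus 3 SD; inconclusive = the two replicate wells gave conflicting results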
# KCC2 retest ouab: KCC2 (human) modulation, ouabain retest. raw Tl+ flux slope (below DMSO = inhibition, above = activation) at 10 µM. HEK293-KCC2, thallium flux FluoZin2 fluorescence; bidirectional: low = inhibitor, high = activator. 48% of 3,700 active. shares compounds with Cl transport mod;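 active = thallium flux slope beyond 3 SD from same-plate DMSO control mean in most replicates, usually higher, sometimes lower; inconclusive = repeat tests gave conflicting results; inactive = no significant difference from controls in most replicates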;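 note: slope of initial-normalized fluorescence between seconds 10 and 20 after thallium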
# HEK293 Tl flux2: parental HEK flux effect, counter-screen 2; shares compounds with Cl transport mod; thallium flux slope at 10 µM; AID 1718; 33% of 3,700 active; HEK293 parental, thallium flux FluoZin-2 fluorescence slope;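 active = thallium flux slope above the same plate's solvent-control mean plus 3 SD in both duplicate wells; inconclusive = duplicate wells that disagreed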;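 note: run without ouabain in cells lacking the KCC2 cotransporter; slope of fluorescence scaled to its starting value between 10 and 20 s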
# Starred values were filed as active, the others as inactive; i = inactive; ? = inconclusive; . = no result given.
SMILES,ROMK primary,Dynein transport,Autophagy HCS,Redox H2O2 prof,Cl transport mod,KCC2 secondary,KCC2 bumet counter,KCC2 secondary2,HEK counter1,KCC2 retest ouab,HEK293 Tl flux2
O=C(CN(Cc1ccccc1)C(=O)CSc1nnc(COc2ccccc2)o1)NC1CCCC1,.,-0.174,i,1.1,.,.,.,.,.,.,.
CC1CCN(c2c(NCC3CCC(C(=O)NCCc4ccccc4)CC3)c(=O)c2=O)CC1 (stereo unspecified),-0.153,1.16,i,0.4,-4.74*,0.00543,0.00526,?,0.00718,0.0181,0.0109
Cc1cc(C)nc(N/N=C/c2ccccc2)n1,-2.38,-0.551,i,0.3,0.431,.,.,.,.,.,.
CC(C)(C)c1ccc(NC(=O)C(=O)C2C(=O)Nc3ccccc32)cc1 (stereo unspecified),0.00853,-0.174,i,-0.1,7.93*,0.00569,0.0247*,?,0.0183*,0.0276*,0.0203*
N#Cc1nc(COc2ccccc2Cl)oc1NCc1cccnc1,.,1.64,i,2.2,-2.99*,0.00699,0.00611,0.0302,0.00711,0.0215*,0.0092
NS(=O)(=O)c1cc2c(cc1Cl)NC(Cc1ccccc1)NS2(=O)=O (stereo unspecified),.,-0.711,.,.,-0.398,.,.,.,.,.,.
Cc1ccc2oc(-c3ccc(C)c(NC(=S)NC(=O)c4cccs4)c3)nc2c1,.,0.895,i,0.2,4.6*,0.0109,0.0116*,0.0342,?,?,0.0114
CC1=NN(C(=O)c2ccc(Br)cc2)C(O)(C(F)(F)OC(F)(F)F)C1 (stereo unspecified),-0.0522,-0.568,i,-8.2,6.07*,0.00941,0.00988*,0.0309,0.00879*,0.0289*,?
CCCCn1c(=S)[nH]c2ccc(N3CCOCC3)cc2c1=O,0.466,-0.955,i,-0.3,12*,0.0143*,0.0308*,0.034,0.03*,0.0319*,0.0163*
COC(=O)CCC(=O)Nc1ccc(Cl)c(Cl)c1,0.0121,-0.388,i,1.8,-0.214,.,.,.,.,.,.
COc1ccc(Nc2cc(C)nc3ccccc23)cc1,-1.89,-0.0684,i,0.1,1.3,0.0098,0.00804*,0.0304,0.00732,0.0205,0.011
CC(=O)NN1C(=O)c2ccccc2NC1c1ccc([N+](=O)[O-])o1 (stereo unspecified),0.257,-1.33,i,-0.3,-0.372,.,.,.,.,.,.
O=C(NC(=S)N(CCO)Cc1ccccc1)c1cc(Br)ccc1Cl,0.395,-0.596,i,-0.1,10.3*,0.0152*,0.0393*,0.0333,?,0.0328*,0.0123
CCCC(=O)c1cc2c(cc1NC(=O)c1ccccc1F)OCCO2,-0.723,-0.446,i,12.7,-0.847,.,.,.,.,.,.
O=[N+]([O-])c1ccc(O)c(/C=N/n2cnc3ccccc32)c1,.,-0.901,i,0.5,-4.52*,0.00546,0.00492,0.0215*,0.00606*,0.0132*,?
S=c1[nH]nc(Nc2cccc(Cl)c2)s1,-0.498,0.461,i,0.2,-5.84*,0.00606,0.00507,0.0198*,0.00819,?,0.0117
COc1ccccc1N1CCN(C(=O)CSc2ccccc2)CC1,-0.109,0.456,i,0.1,-0.962,.,.,.,.,.,.
O=C(NNC(=O)c1csc(-c2cnccc2C(F)(F)F)n1)c1ccc(C(F)(F)F)cc1,-0.843,-0.0597,.,.,5.88*,?,0.0409*,0.0276,0.013*,?,?
C=C(C)CNC(=S)N=Nc1c(O)[nH]c2ccc([N+](=O)[O-])cc12,0.397,0.541,i,-0.6,13.8*,0.0076,0.0209*,0.0327,0.0243*,0.0272*,0.0135*
CCC(=O)NC(=S)NNC(=O)COc1ccc(Br)cc1,0.547,-0.23,i,-0.6,7.62*,0.00721,0.019*,0.0312,0.018*,?,0.0154*
COC(=O)/C=c1/s/c(=C(/C#N)C(=O)N2CCOCC2)n(-c2ccccc2)c1=O,-1.09,-0.774,i,0.0,.,.,.,.,.,.,.
COc1cccc(CNC(=O)c2cc3oc4ccccc4c3n2C)c1OC,.,-0.901,i,-0.2,7.51*,0.00906,0.00612,0.0355,0.00442,0.0201,0.0124
O=C(NC(=S)NCCN1CCOCC1)c1ccc(Cl)cc1Cl,.,1.42,i,-4.8,-0.205,.,.,.,.,.,.
O=C(NCC1OCCc2ccccc21)c1cc(COc2c(F)cccc2F)on1 (stereo unspecified),-0.849,0.613,i,1.1,-5.95*,0.00553,0.00438,?,?,0.0128*,0.0108
CCOc1ccc(C(=O)NC(=S)N(Cc2ccccc2)Cc2ccccc2)cc1,.,1.4,i,0.9,.,.,.,.,.,.,.
SMILES,ROMK primary,Dynein transport,Autophagy HCS,Redox H2O2 prof,Cl transport mod,KCC2 secondary,KCC2 bumet counter,KCC2 secondary2,HEK counter1,KCC2 retest ouab,HEK293 Tl flux2
COc1ccc(S(=O)(=O)Nc2ccccc2C(=O)NCc2ccco2)cc1Br,.,-0.0747,i,2.3,-4.14*,?,0.00376,0.0233*,0.0049*,0.0118*,0.00828*
O=C(NNC(=S)Nc1ccc(Cl)cc1Cl)c1ccc(N2CCOCC2)c([N+](=O)[O-])c1,1.66,0.0286,i,0.3,-2.32,.,.,.,.,.,.
Cc1nnc2c3ccccc3c(-c3cccc4ccccc34)nn12,-0.42,0.172,i,-3.2,.,.,.,.,.,.,.
C#CCOCCOCCOCCNc1nc(N2CCN(C(=O)[C@H]([C@@H](C)CC)n3cc([C@@H](N)Cc4ccc(O)cc4)nn3)CC2)nc(N2CCN(C(=O)[C@H](CCCCN)n3cc([C@@H](N)CC(C)C)nn3)CC2)n1,.,-1.47,i,-0.8,0.669,.,.,.,.,.,.
CCOc1ccccc1N1CCN(C(=O)CCCc2nc3ccccc3s2)CC1,-0.0521,0.559,i,-0.1,-2.87,.,.,.,.,.,.
CNC(=O)c1ccccc1NC(=O)c1cccc(S(=O)(=O)N2CCC(C)CC2)c1,.,0.486,i,-0.6,-0.304,.,.,.,.,.,.
Cc1ccc(C2=NC3(CCCC3)NC2=S)cc1,-0.763,-0.553,i,-0.4,5.57*,0.011,0.0187*,0.0302,0.0112*,0.0235,?
C=CCOC(=O)/C(=C/c1cccc2ccccc12)NC(=O)c1ccccc1,.,0.22,i,0.4,-0.348,.,.,.,.,.,.
COc1ccc(CNc2oc(COc3ccccc3)nc2C#N)cc1,-1.12,-0.0864,i,-0.1,.,0.00748,?,0.0308,0.00702,?,0.00964
S=C(NCCc1ccccn1)Nc1ccc(Cl)cc1Cl,-1.24,0.0907,i,-1.6,-0.076,.,.,.,.,.,.
CCn1c(C(C)NC(=O)c2cccs2)n[nH]c1=S (stereo unspecified),.,0.875,i,-0.3,0.0606,.,.,.,.,.,.
